From ChEMBL document CHEMBL4842317, “Discovery of novel 3-hydroxyandrosta-5,7-Diene-17-Carboxylic acid derivatives as anti-inflammatory bowel diseases (IBD) agents” (Eur J Med Chem, 2021) come the findings set out here.

The source made the active and inactive calls. The calls are words filed in the database; no cut-off is given here.

In general, inhibition refers to the change of the read-out against control, counted positive when it falls. For orientation: IC50 means the concentration at which inhibition is half-maximal.

In data set [1] the test system is RAW264.7. Kind of data set: Antiinflammatory activity against mouse RAW264.7 cells assessed as decrease in LPS-induced IL-1beta mRNA expression at 20 uM in presence of LPS by qRT-PCR analysis. The format is functional, cell-based. An outline of the steps: (§1)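 RAW 264.7 cells are grown 12 h in six-well plates, then exposed to LPS (100 ng/ml) plus compound for 8 h. Reverse transcription is followed by SYBR Green qPCR with GAPDH as internal control. Relative expression is calculated by 2^-ΔΔCT versus the untreated control. Mean + SD from three independent experiments.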
For orientation: Quantitative PCR measures a nucleic acid by following its amplification.

The subject of data set [2] is RAW264.7. Kind of data set: Inhibition of PI3K/Akt signaling in mouse RAW264.7 cells assessed as inhibition of LPS-induced NFkappB p-p65 accumulation at 1.25 uM in presence of LPS by western blot analysis. The format is cell-based. The gist of the method:
(§2)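 Lysates of LPS-stimulated RAW 264.7 cells (20–30 μg protein) are run on 10% SDS-PAGE, blotted, blocked with 5% milk, probed overnight at 4 °C (1:5,000), then detected with HRP secondary and ECL. Actin, GAPDH or H3 (nuclear fraction) serve as loading controls, with densitometry ratios. Blots are representative of three independent experiments; mean + SD (n = 3).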
On the technique in general: Immunoblotting shows a protein as a band on a membrane.

For data set [3], the system named is RAW264.7. The data set can be described thus: Antiinflammatory activity against mouse RAW264.7 cells assessed as inhibition of LPS-induced COX2 mRNA expression at 20 uM incubated for 8 hrs in presence of LPS by qRT-PCR analysis. The format is functional, cell-based. An outline of the steps:
as §1

Data set [4] deals with RAW264.7. Kind of data set: Antiinflammatory activity against mouse RAW264.7 cells assessed as inhibition of LPS-induced NO production at 20 uM after 24 hrs by Griess assay. The format is functional. The gist of the method: (§3)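 RAW 264.7 cells (1 × 10^5 cells/mL) are cultured 24 h, stimulated with LPS (100 ng/mL final), and treated with compounds from 100 μM downward for 24 h in DMEM with 10% FBS. Medium nitrite is measured by Griess reaction (sulfanilamide, naphthylethylenediamine, phosphoric acid, 10 min, room temperature, dark). Mean + SD from three independent experiments.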
In general terms: Nitrite, measured by Griess reagent, commonly stands in for NO production.

The test system of data set [5] is RAW264.7. The data set can be described thus: Antiinflammatory activity against mouse RAW264.7 cells assessed as inhibition of LPS-induced iNOS mRNA expression at 20 uM incubated for 8 hrs in presence of LPS by qRT-PCR analysis. The format is functional, cell-based. The gist of the method: as §1
Data set [6] deals with RAW264.7. Kind of data set: Antiinflammatory activity against mouse RAW264.7 cells assessed as decrease in LPS-induced IL-6 mRNA expression at 20 uM in presence of LPS by qRT-PCR analysis. The format is functional, cell-based. The gist of the method:
as §1

Data set [7] relates to Mus musculus. Kind of data set: Antiinflammatory activity against DSS-induced colitis C57BL/6 mouse assessed as decrease in p-p65 level in colon at 50 mg/kg, ip administered for 7 days by western blot analysis. The format is functional, organism-based. The settings on record: time 7.0 day. An outline of the steps: (§4)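 Male C57BL/6 mice, 6 weeks old, 5 per group, given 3.5% DSS solution plus daily intraperitoneal drug (100 μL, in saline/castor oil/ethanol/DMSO 70:10:15:5) for 7 days. Colons collected after sacrifice. IL-1β is normalised per milligram of colonic protein. p-IκB-α and p-p65 in colonic protein are measured by Western blot. Bars give mean + SD.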

Data set [8] deals with RAW264.7. The data set can be described thus: Antiinflammatory activity against mouse RAW264.7 cells assessed as decrease in LPS-induced TNF-alpha mRNA expression at 20 uM in presence of LPS by qRT-PCR analysis. The format is functional, cell-based. An outline of the steps:
as §1

Data set [9] concerns Mus musculus. The data set can be described thus: Antiinflammatory activity against DSS-induced colitis C57BL/6 mouse model assessed as attenuation of colon length shortening at 25 mg/kg, ip administered for 7 days. The format is functional, organism-based. The settings on record: time 7.0 day. The gist of the method:
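Male C57BL/6 mice, 6 weeks old, 5 per group, given 3.5% DSS in drinking solution with intraperitoneal drug in saline/castor oil/ethanol/DMSO (70:10:15:5) daily for 7 days. Colons are photographed after sacrifice by cervical dislocation for gross assessment.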

Data set [10] concerns Mus musculus. Kind of data set: Antiinflammatory activity against DSS-induced colitis C57BL/6 mouse model assessed as dispersed CD86-positive cells in colon at 25 to 100 mg/kg, ip administered for 7 days by hematoxylin and eosin staining based microscopic analysis. Particulars: dose 25-100 mg/kg, time 7.0 day. The format is functional, organism-based. An outline of the steps:
(§5)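 DSS colitis (3.5% DSS, male C57BL/6 mice, n=5 per group) with 7-day intraperitoneal dosing in saline/castor oil/ethanol/DMSO vehicle. Colons are fixed in formalin, paraffin-embedded and stained with H&E (viewed at 200X). Separately, sections undergo CD86 immunohistochemistry (citrate antigen retrieval, 3% H2O2 block, 1:200 primary and HRP secondary, hematoxylin counterstain) viewed at 400X.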

Data set [11] concerns RAW264.7. The data set can be described thus: Cytotoxicity against mouse RAW264.7 cells assessed as reduction in cell viability at 3 to 100 uM incubated for 24 hrs by MTT assay. The format is cell-based. Particulars: raw264.7, 24 h, dose 3-100 µM. An outline of the steps:
(§6)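 RAW 264.7 cells are seeded at 1.0 × 10^4 per well and incubated overnight. Compounds are added at concentrations from 100 μM downward, with or without LPS (100 ng/mL), for 24 h. MTT (0.5 mg/mL) is added for 4 h and the formazan is dissolved in DMSO for the read-out.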

The subject of data set [12] is RAW264.7. Kind of data set: Antiinflammatory activity against mouse RAW264.7 cells assessed as decrease in LPS-induced NF-kappB mRNA expression in presence of LPS by qRT-PCR analysis. The format is functional, cell-based. The settings on record: dose 0.31-20 µM. An outline of the steps:
as §1

Data set [13] relates to Mus musculus. The data set can be described thus: Antiinflammatory activity against DSS-induced colitis C57BL/6 mouse model assessed as colon with intact structure with few inflammatory cells at 50 to 100 mg/kg, ip administered for 7 days by hematoxylin and eosin staining based microscopic analysis. The format is functional, organism-based. Particulars: dose 50-100 mg/kg, time 7.0 day. An outline of the steps: as §5

Data set [14] deals with RAW264.7. The data set can be described thus: Inhibition of PI3K/Akt signaling in mouse RAW264.7 cells assessed as inhibition of LPS-induced NFkappB p-p65 accumulation in presence of LPS by western blot analysis. The settings on record: dose 0.31-20 µM. The format is cell-based. An outline of the steps: as §2
In data set [15] the test system is RAW264.7. Kind of data set: Antiinflammatory activity against mouse RAW264.7 cells assessed as decrease in LPS-induced NF-kappB mRNA expression at 20 uM in presence of LPS by qRT-PCR analysis. The format is functional, cell-based. The gist of the method: as §1
Data set [16] has as its system RAW264.7. The data set can be described thus: Antiinflammatory activity against mouse RAW264.7 cells assessed as inhibition of LPS-induced NO production measured after 24 hrs by Griess assay. The format is functional, cell-based. The settings on record: RAW264.7, 24 h. The gist of the method:
as §3

Data set [17] has as its system RAW264.7. The data set can be described thus: Cytotoxicity against mouse RAW264.7 cells assessed as reduction in cell viability at 3 to 100 uM incubated for 24 hrs in presence of LPS by MTT assay. The format is cell-based. Particulars: raw264.7, 24 h, dose 3-100 µM. An outline of the steps: as §6
Data set [18] has as its system Mus musculus. The data set can be described thus: Antiinflammatory activity against DSS-induced colitis C57BL/6 mouse assessed as decrease in p-p65 level in colon at 25 mg/kg, ip administered for 7 days by western blot analysis. The settings on record: time 7.0 day. The format is functional, organism-based. An outline of the steps:
as §4

The test system of data set [19] is RAW264.7. The data set can be described thus: Antiinflammatory activity against mouse RAW264.7 cells assessed as inhibition of LPS-induced MCP-1 mRNA expression at 20 uM in presence of LPS by qRT-PCR analysis. The format is functional, cell-based. An outline of the steps:
as §1

For data set [20], the system named is Mus musculus. The data set can be described thus: Antiinflammatory activity against DSS-induced colitis C57BL/6 mouse assessed as decrease in IL-1beta level in colon at 50 mg/kg, ip administered for 7 days. The format is functional, organism-based. Particulars: time 7.0 day. An outline of the steps: as §4
Data set [21] concerns Mus musculus. Kind of data set: Antiinflammatory activity against DSS-induced colitis C57BL/6 mouse assessed as decrease in p-IkB alpha level in colon at 25 mg/kg, ip administered for 7 days by western blot analysis. The format is functional, organism-based. The settings on record: time 7.0 day. The gist of the method:
as §4

For data set [22], the system named is RAW264.7. Kind of data set: Inhibition of PI3K/Akt signaling in mouse RAW264.7 cells assessed as inhibition of LPS-induced Akt phosphorylation at 1.25 uM in presence of LPS by western blot analysis. The format is cell-based. The gist of the method: as §2

Regarding `C[C@]12CC[C@H]3[C@@H](CC=C4C[C@@H](O)CC[C@@]43C)[C@@H]1CC[C@@H]2C(=O)n1ccnc1`, the outcome in the data set with RAW264.7 [1], in the data set on RAW264.7 [3], in the data set on RAW264.7 [5], with RAW264.7 [6], in the data set with Mus musculus [7] and in the data set with Mus musculus [9] was Active. Also, the outcome in the data set with Mus musculus [10], in the data set with Mus musculus [13], in the data set on RAW264.7 [15], in the data set on Mus musculus [18], in the data set on RAW264.7 [19] and in the data set with Mus musculus [20] was Active. For the same compound, the outcome in the data set with Mus musculus [21] was Active. In addition, the inhibition entry in the data set on RAW264.7 [2] and in the data set with RAW264.7 [22] was “Active” throughout. The inhibition at 20 µM in the data set with RAW264.7 [4] stood at 100%. In addition, the outcome with RAW264.7 [8] was inactive. For the same compound, the Activity result is “Non-Toxic” with RAW264.7 [11], “Dose-Dependent Effect” in the data set with RAW264.7 [12] and “Non-Toxic” in the data set with RAW264.7 [17]. In addition, the inhibition entry with RAW264.7 [14] is “Dose-Dependent Effect”. Moreover, the IC50 with RAW264.7 [16] was 6.67 µM.
